# Compound activity as filed in PubChem BioAssay.
# An excerpt weighted towards active compounds, which were near 2.8% of everything screened.
# PAFAH2 inh: PAFAH2 enzyme inhibitors, primary screen, biochemical, fluorescence polarization, human | actives 0.99% (n = 340,000) | inhibition, % at 3.39 µM | Platelet-activating factor acetylhydrolase 2, cytoplasmic (Homo sapiens), Q99487 | recombinant PAFAH2, FP-rhodamine activity probe;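 active = inhibition above the mean over all tested compounds plus 3 SD, cut at about 30% in these data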;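 note: inhibitors block probe labeling of enzyme so polarization drops; 0% = enzyme with DMSO and 100% = wells lacking PAFAH2 protein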
# HTRA1 inhibitor: HTRA1 serine protease inhibitors, primary screen, biochemical, fluorescence polarization, HTS | recombinant HTRA1, FP-rhodamine activity-based probe | inhibition, % at 5.96 µM | Q92743 | actives 0.5% (n = 340,000); in the data active = inhibition above about 36%;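 note: 0% = enzyme with DMSO and 100% = wells lacking enzyme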
# Target sequence (Q92743 whole entry, looked up): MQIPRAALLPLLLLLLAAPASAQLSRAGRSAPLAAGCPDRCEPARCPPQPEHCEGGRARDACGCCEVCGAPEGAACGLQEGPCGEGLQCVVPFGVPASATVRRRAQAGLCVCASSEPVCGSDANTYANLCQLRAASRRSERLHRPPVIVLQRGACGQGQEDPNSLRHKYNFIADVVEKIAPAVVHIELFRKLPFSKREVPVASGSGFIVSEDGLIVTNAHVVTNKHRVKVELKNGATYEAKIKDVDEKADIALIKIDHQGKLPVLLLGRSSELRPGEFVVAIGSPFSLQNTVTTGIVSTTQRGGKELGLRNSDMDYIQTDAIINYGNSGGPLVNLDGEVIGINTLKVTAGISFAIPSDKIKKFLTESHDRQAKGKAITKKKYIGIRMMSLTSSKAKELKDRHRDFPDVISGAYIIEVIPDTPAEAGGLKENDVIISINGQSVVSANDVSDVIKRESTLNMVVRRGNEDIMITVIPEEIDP
# pPAFAH FP inh: pPAFAH enzyme inhibitors, primary screen, biochemical, fluorescence polarization, human | actives 1.5% (n = 330,000) | recombinant pPAFAH, FP-rhodamine probe fluorescence polarization | inhibition, % at 3.39 µM | Platelet-activating factor acetylhydrolase (Homo sapiens), Q13093 | AID 463082, 2010;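 active = inhibition above the mean inhibition across the screen plus 3 SD, cut at about 25% in these data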;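 note: inhibitors block binding of the rhodamine activity-based probe so polarization drops; 0% = enzyme with DMSO and 100% = wells lacking pPAFAH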
# PAFAH1B2 inh: PAFAH1B2 enzyme inhibitors, primary screen, biochemical, fluorescence polarization, human; Platelet-activating factor acetylhydrolase IB subunit alpha2 (Homo sapiens), P68402; recombinant PAFAH1B2, FP-rhodamine activity probe; inhibition, % at 3.39 µM; actives 1.2% (n = 340,000); AID 492953, 2010;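 active = inhibition above the mean of all tested compounds plus 3 SD, cut at about 24% in these data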;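 note: 0% = enzyme with DMSO and 100% = wells lacking PAFAH1B2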
# Target sequence (P68402 whole entry, looked up): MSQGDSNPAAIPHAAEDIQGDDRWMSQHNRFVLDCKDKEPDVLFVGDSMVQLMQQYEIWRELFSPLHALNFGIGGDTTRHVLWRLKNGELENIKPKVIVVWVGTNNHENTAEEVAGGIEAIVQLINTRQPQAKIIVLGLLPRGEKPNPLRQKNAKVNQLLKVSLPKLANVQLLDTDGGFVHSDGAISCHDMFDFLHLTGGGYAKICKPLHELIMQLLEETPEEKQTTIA
# PAFAH1B3 FP inh: PAFAH1B3 enzyme inhibitors, primary screen, biochemical, fluorescence polarization, human | Platelet-activating factor acetylhydrolase IB subunit alpha1 (Homo sapiens), Q15102 | recombinant PAFAH1B3, FP-rhodamine probe | inhibition, % at 3.39 µM | actives 0.28% (n = 340,000) | AID 492972, 2010;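 active = inhibition above the screen-wide average of all tested compounds plus 3 SD, cut at about 25% in these data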;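 note: 0% = enzyme with DMSO only and 100% = wells lacking PAFAH1B3 protein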
# ABHD4 inh: ABHD4 inhibitors, primary screen, biochemical, fluorescence polarization, mouse | (Lyso)-N-acylphosphatidylethanolamine lipase (Mus musculus), Q8VD66 | purified mABHD4, FP-Rh probe fluorescence polarization | inhibition, % at 8.92 µM | actives 0.54% (n = 370,000) | AID 720543, 2013;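 active = inhibition exceeding the mean over every tested compound plus 3 SD, cut at about 30% in these data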;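 note: 0% = plate median of compound wells and 100% = S159A mutant with DMSO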
#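 Test system: mouse ABHD4 enzyme, wild type. Reagent: FP-Rh fluorescent activity-based probe, added after compound pre-incubation. Timing: pre-incubation 45 min, probe exposure 60 min, at 25 °C. Technique: FP readout, ex 525 nm / em 598 nm. Benchmarks: high control S159A mutant with DMSO, low control median of compound wells.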
# pPAFAH FP conf: pPAFAH (PLA2G7) enzyme inhibitors, confirmation, biochemical, fluorescence polarization, human; AID 463230, 2010; inhibition, % at 3.39 µM; actives 72% (n = 2,300); shares compounds with pPAFAH FP inh; recombinant pPAFAH, FP-Rh probe fluorescence polarization;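 active = mean inhibition of the triplicate above the hit cutoff set for the earlier primary screen, cut at about 25% in these data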;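 note: 0% = enzyme with DMSO and 100% = wells lacking pPAFAH enzyme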
# PAFAH2 FP conf: PAFAH2 enzyme inhibitors, confirmation, biochemical, fluorescence polarization, human. shares compounds with PAFAH2 inh. recombinant PAFAH2, FP-rhodamine activity probe. inhibition, % at 3.39 µM. actives 65% (n = 2,300);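 active = mean inhibition over three repeats above a set limit taken from the earlier primary screen, cut at about 30% in these data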;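 note: inhibitor blocks binding of rhodamine activity probe so polarization falls; 0% = enzyme with DMSO and 100% = wells lacking PAFAH2 protein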
# HTRA1 conf: HTRA1 protease inhibitors, retest, confirmation, biochemical, fluorescence polarization. shares compounds with HTRA1 inhibitor. recombinant HTRA1, FP-rhodamine activity-based probe. inhibition, % at 5.96 µM. actives 66% (n = 1,600);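 active = mean inhibition over three repeats above a set limit taken from the earlier primary screen, cut at about 37% in these data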;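 note: 0% = HTRA1 with DMSO and 100% = wells lacking HTRA1; inhibitors block probe binding so polarization drops and inhibition rises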
# ABHD4 confirm: ABHD4 inhibitors, retest, confirmation, biochemical, fluorescence polarization, mouse. inhibition, % at 8.92 µM. shares compounds with ABHD4 inh. actives 55% (n = 1,800). AID 720658, 2013. purified mABHD4, FP-Rh probe fluorescence polarization;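 active = mean inhibition across replicates above the hit cutoff set in the primary screen, cut at about 30% in these data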;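 note: 0% = wild-type ABHD4 with DMSO and 100% = catalytically dead S159A mutant with DMSO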
# Starred values were filed as active, the others as inactive; x = not tested or not shown.
SMILES,PAFAH2 inh,HTRA1 inhibitor,pPAFAH FP inh,PAFAH1B2 inh,PAFAH1B3 FP inh,ABHD4 inh,pPAFAH FP conf,ABHD4 confirm,others
O=c1cc(-c2ccc(O)c(O)c2)oc2c1ccc1ccccc12,48*,66*,78*,14,34*,34*,82*,31*,HTRA1 conf=74*
COc1cc(OC)cc(C(=O)OCC(=O)Nc2cccc(C(C)=O)c2)c1,7,-9,1,4,6,-2,x,x,
Cc1ccccc1CC(=O)N1CCN(S(=O)(=O)c2cccs2)CC1,0,-1,9,-2,9,-10,x,x,
O=C(COC(=O)c1cc[n+]([O-])cc1)Nc1ccc([N+](=O)[O-])cc1C(F)(F)F,4,4,x,-1,7,0,x,x,
CC(C)[C@H](NC(=O)[C@H](Cc1ccccc1)NC(=O)OC(C)(C)C)C(=O)N1CCC2CCN(S(=O)(=O)c3ccccc3)CC21 (stereo partly specified),x,x,x,x,x,5,x,x,
COc1ccc(OC)c(/C=C/C(=O)OCC(=O)N2CCCCC2)c1,4,7,5,6,9,-1,x,x,
O=C(O)c1ccc2c(c1)C(=O)/C(=C\c1ccco1)C2=O,17,10,54*,12,35*,30*,18,28,
CC1=C2N=C(N)N(Cc3ccccc3)C(Cc3ccccc3)C2n2c(=O)n(-c3ccccc3)c(=O)n2C1 (stereo unspecified),x,x,x,x,x,8,x,x,
O=C(CSc1nnc(-c2ccco2)c(-c2ccco2)n1)Nc1ccccc1,42*,18,59*,2,10,51*,21,39*,PAFAH2 FP conf=11
Cc1ccc(NC(=O)CSc2ccccc2)cc1S(=O)(=O)N1CCCCC1,5,-32,4,-1,10,-6,x,x,
COc1ccc(/C=C/c2ccc3c(Br)ccc(O)c3n2)cc1,4,23,11,1,0,18,x,x,
CCOc1ccc(NC(=O)COC(=O)c2ccc3c(c2)C(=O)N(CCc2ccccc2)C3=O)cc1,4,1,15,1,7,6,x,x,
Cc1c2ccccc2nc2c(F)c(NCCO)c(F)c(F)c12,25,67*,37*,14,19,58*,14,52*,HTRA1 conf=28
O=C(O)c1ccc(N/N=C/c2cn(Cc3ccccc3F)c3ccccc23)cc1,10,5,46*,8,14,46*,63*,69*,
CCOc1cc(/C=C/C(=O)OCC(=O)NCc2ccco2)cc(Cl)c1OC,15,-4,4,2,0,-1,x,x,
CN(C)C1(CN=Cc2cc(Cl)cc([N+](=O)[O-])c2O)CCCCC1,34*,34,42*,8,5,36*,28*,45*,
O=c1oc2ccccc2c(O)c1Cc1cc(Cl)c2cccnc2c1O,20,52*,50*,6,14,33*,66*,27,HTRA1 conf=54*
COC(=O)[C@]12C[C@H](CC(=O)NCc3ccccc3)C(=O)N(Cc3cccc4ccccc34)C1=C[C@H](C(C)C)O[C@@H]2C1CC1,x,x,x,x,x,-11,x,x,
C=CCNC(=O)NC[C@@]1(C(=O)OC)CC(=O)N(C)[C@@H]1c1ccccc1,x,x,x,x,x,0,x,x,
O=C(CCN1C(=O)/C(=C/c2ccccc2)SC1=S)NC1CCS(=O)(=O)C1 (stereo unspecified),11,-1,2,5,3,-4,x,x,
O=C(N/N=C/c1ccc(O)c(O)c1O)/C(=C/c1ccc([N+](=O)[O-])cc1)NC(=O)c1ccccc1,11,63*,38*,8,16,57*,47*,67*,
O=C1NC[C@@H]2CCCN2C1=O,x,x,x,x,x,5,x,x,
CC(NC(=O)COC(=O)/C=C/c1ccc2c(c1)OCO2)c1ccccc1 (stereo unspecified),47*,3,1,7,1,4,x,x,PAFAH2 FP conf=38*
Nc1[nH]c2cc(Cl)ccc2c1C(=O)NCCc1ccc(Cl)cc1,x,x,x,x,x,19,x,x,
CC(C)(C)c1ccc(C(=O)/C=C2\NC(=O)CS2)cc1,12,-7,10,7,-2,0,x,x,
SMILES,PAFAH2 inh,HTRA1 inhibitor,pPAFAH FP inh,PAFAH1B2 inh,PAFAH1B3 FP inh,ABHD4 inh,pPAFAH FP conf,ABHD4 confirm,others
CCNc1ccc2noc3c2c1C(=O)c1ccccc1-3,114*,123*,106*,114*,104*,122*,99*,116*,HTRA1 conf=112*
O=[N+]([O-])c1cccc(N/N=C/c2cccc(O)c2O)c1,8,60*,60*,-2,17,36*,66*,34*,HTRA1 conf=74*
Cn1nnnc1Sc1ncnc2scc(-c3ccc(Br)cc3)c12,-8,-24,11,0,-4,-5,x,x,
CCCCn1c(=O)[nH]c2nc3cc(N)ccc3nc2c1=O,27,42*,37*,14,4,68*,14,44*,HTRA1 conf=37*
O=C(OCc1cn(Cc2ccc(F)cc2)nn1)N1CCCC1,x,x,x,x,x,-7,x,x,
Cc1nc2ccccc2c(=O)n1/N=C/c1ccc(O)c(O)c1O,46*,49*,87*,7,27*,44*,47*,27,HTRA1 conf=56*
Cc1ccc(S(=O)(=O)N2C(N)=C(C(=O)NCc3ccc(Br)cc3)C(c3ccc(Cl)cc3)C2C(=O)c2ccccc2)cc1 (stereo unspecified),x,x,x,x,x,-20,x,x,
Cc1nn(-c2ccccc2)c(Cl)c1/C=N/Nc1ccc(S(=O)(=O)Nc2ccccc2C(=O)O)cc1[N+](=O)[O-],26,6,47*,13,10,42*,78*,62*,
COc1cccc(NC(=O)CSc2nnc(-c3ccco3)c(-c3ccco3)n2)c1,23,39*,41*,6,22,46*,17,25,HTRA1 conf=-6
COc1ccccc1-n1c(SCC(=O)N2CCOCC2)nc(O)c(Cc2ccccc2)c1=O,10,-4,8,-1,-4,-5,x,x,
